The species named for series [1] is Felis catus. Nature of the series: Neuromuscular blocking activity in cat assessed as time duration of action of blockade of tibialis muscle twitches at ED50. The series is classed as functional.
The species named for series [2] is Felis catus. As to the kind of experiment: Neuromuscular blocking activity in cat assessed as blockade of tibialis muscle twitches. The series is classed as functional. An outline of the steps: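 The reported value is the dose that produced 50% blockade of muscle twitches, given ± standard error together with the number of determinations.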
Series [3] can be described thus: Dissociation constant, pKa of the compound in water. The series is classed as physicochemical.

Consider `C[N+](C)(C)c1ccc2c(c1)/C(=N/N)CC2.[I-]`, for which the Time in the series filed under Felis catus [1] is given as 17.1 min. Further, in the series listed under Felis catus [2], the ED50 stood at 3.98 µmol/kg.

For the molecule `C[N+](C)(C)c1ccc2c(c1)/C(=N/N)CCC2.[I-]`, the 50% effective dose (ED50) in the series filed under Felis catus [2] was more than 10 µmol/kg.

With `C[N+](C)(C)c1ccc2c(c1)CCC/C2=N\N.[I-]`, the Time in the series listed under Felis catus [1] came out at 5.2 min. The ED50 in the series filed under Felis catus [2] worked out at 0.16 µmol/kg. The molecule also showed a pKa in series [3] of 2.5.

With `C[N+](C)(C)c1cccc2c1CC/C2=N\N.[I-]`, the ED50 in the series listed under Felis catus [2] was more than 10 µmol/kg.

Turning to `C[N+](C)(C)CCOC(=O)CCC(=O)OCC[N+](C)(C)C.[Cl-].[Cl-]` [SUCCINYLCHOLINE CHLORIDE], the Time in the series listed under Felis catus [1] stood at 4.4 min. Further, the ED50 in the series listed under Felis catus [2] was determined as 0.1 µmol/kg.

For `C[N+](C)(C)c1cccc2c1CCC/C2=N\N.Cc1ccc(S(=O)(=O)[O-])cc1`, the ED50 in the series filed under Felis catus [2] was more than 10 µmol/kg.

Regarding `C[N+](C)(C)c1ccc2c(c1)CC/C2=N\N.[I-]`, the Time in the series listed under Felis catus [1] was determined as 10 min. The 50% effective dose (ED50) in the series listed under Felis catus [2] was 0.44 µmol/kg.

Regarding `CN(C)/N=C1\CCCc2cc([N+](C)(C)C)ccc21.[I-]`, the ED50 in the series filed under Felis catus [2] is more than 10 µmol/kg.

The record behind these values is ChEMBL document CHEMBL3271940, “Monoquaternary neuromuscular blocking agents based on 1-tetralone and 1-indanone” (J Med Chem, 1976).
